From ChEMBL document CHEMBL1145391, “C-3 alkyl/arylalkyl-2,3-dideoxy hex-2-enopyranosides as antitubercular agents: synthesis, biological evaluation, and QSAR study” (J Med Chem, 2007)
Values after ≈ are worked out from the molar mass of the structure shown. Active and inactive are the calls of the source. No cut-off for these calls is given here.

Legend:
[1] = test system: Mycobacterium tuberculosis; test: Antitubercular activity against Mycobacterium tuberculosis H37Rv by agar dilution assay; format: functional
In short: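 Compounds 2-fold serially diluted into 7H10 agar tubes. H37Rv inoculum taken from fresh Lowenstein-Jensen slants, adjusted to 1 mg/mL wet weight in 0.05% Tween 80 saline, then diluted 10^-2 (about 10⁷ cfu/mL) and spotted onto the agar. Incubated at 37 °C; final read at 30 days. MIC is the lowest concentration giving complete growth inhibition per spot. Ofloxacin was the standard.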

[2] = test system: Vero; test: Cytotoxicity against Vero cells at 100 ug/mL after 72 hrs by MTT assay; format: cell-based; settings: chlorocebus sabaeus
In short: (§1)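 VERO cells (from ATCC, maintained in-house) were seeded and grown at 37 °C in 5% CO₂/95% air. They were then exposed to the compound at 25, 50 and 100 µg/mL for 72 h.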

[3] = test system: J774.A1; test: Cytotoxicity against mouse […] cells at 50 ug/mL; format: cell-based
[4] = test system: J774.A1; test: Cytotoxicity against mouse […] cells at 12.5 ug/mL; format: cell-based
[5] = test system: J774.A1; test: Cytotoxicity against mouse […] cells at 25 ug/mL; format: cell-based
[6] = test system: Mycobacterium tuberculosis; test: Antitubercular activity against Mycobacterium tuberculosis H37Rv at 50 ug/mL by agar dilution assay; format: functional, organism-based
[7] = test system: Vero; test: Cytotoxicity against Vero cells at 25 ug/mL after 72 hrs by MTT assay; format: cell-based; settings: chlorocebus sabaeus; in short: as §1

Structure (SMILES)	MIC [1] [µg/mL]	further results
CC(C)O[C@@H]1C=C([C@H](O)c2ccc(F)cc2)C(=O)[C@@H](COC(=O)c2ccc([N+](=O)[O-])cc2)O1	25 (≈ 54.4 µM)	–
CC(C)O[C@@H]1C=C([C@H](O)c2ccc(C#N)cc2)C(=O)[C@@H](COC(=O)C(C)(C)C)O1	3.12 (≈ 7.77 µM)	Activity [2]: Non-toxic; Activity [3]: Non-toxic; Activity [4]: Non-toxic; Activity [5]: Non-toxic
CC(C)O[C@@H]1C=C([C@H](O)c2ccc(C(F)(F)F)cc2)[C@H](O)[C@@H](COC(=O)c2ccc([N+](=O)[O-])cc2)O1	25 (≈ 48.9 µM)	–
CC(C)O[C@@H]1C=C([C@H](O)c2ccc([N+](=O)[O-])cc2)C(=O)[C@@H](COC(=O)C(C)(C)C)O1	50 (≈ 119 µM)	–
CC(C)O[C@@H]1C=C([C@H](O)c2cccc([N+](=O)[O-])c2)C(=O)[C@@H](COC(=O)C(C)(C)C)O1	50 (≈ 119 µM)	–
CC(C)O[C@@H]1C=C([C@H](O)c2ccc(C#N)cc2)C(=O)[C@@H](COC(=O)c2ccc([N+](=O)[O-])cc2)O1	25 (≈ 53.6 µM)	–
CC(C)O[C@@H]1C=C([C@H](O)c2cccc([N+](=O)[O-])c2)[C@H](O)[C@@H](COC(=O)C(C)(C)C)O1	25 (≈ 59 µM)	–
CC(C)O[C@@H]1C=C([C@H](O)c2ccc(C(F)(F)F)cc2)[C@H](O)[C@@H](COC(=O)C(C)(C)C)O1	25 (≈ 56 µM)	–
CC(C)O[C@@H]1C=C([C@H](O)c2ccc(C#N)cc2)[C@H](O)[C@@H](COC(=O)C(C)(C)C)O1	–	Activity [6]: inactive
CC(C)O[C@@H]1C=C([C@H](O)c2ccc([N+](=O)[O-])cc2)[C@H](O)[C@@H](COC(=O)c2ccc([N+](=O)[O-])cc2)O1	25 (≈ 51.2 µM)	–
CC(C)O[C@@H]1C=C([C@H](O)c2ccccc2[N+](=O)[O-])C(=O)[C@@H](COC(=O)C(C)(C)C)O1	50 (≈ 119 µM)	–
CC(C)O[C@@H]1C=C([C@H](O)c2ccc(F)cc2)C(=O)[C@@H](COC(=O)C(C)(C)C)O1	–	Activity [6]: inactive
CCCCCCCCC[C@@H](O)C1=C[C@@H](OC(C)C)O[C@H](COC(=O)C(C)(C)C)[C@H]1O	1.56 (≈ 3.64 µM)	Activity [3]: Non-toxic; Activity [4]: Non-toxic; Activity [7]: Toxic; Activity [5]: Non-toxic
CC(=O)OC[C@H]1O[C@H](OC(C)C)C=C([C@H](O)c2ccc([N+](=O)[O-])cc2)C1=O	1.56 (≈ 4.11 µM)	Activity [3]: Non-toxic; Activity [4]: Non-toxic; Activity [7]: Toxic; Activity [5]: Non-toxic
CC(=O)OC[C@H]1O[C@H](OC(C)C)C=C([C@H](O)c2ccc([N+](=O)[O-])cc2)[C@@H]1O	25 (≈ 65.6 µM)	–
CCC[C@@H](O)C1=C[C@@H](OC(C)C)O[C@H](COC(=O)C(C)(C)C)C1=O	25 (≈ 73 µM)	–
CC(C)O[C@@H]1C=C([C@H](O)c2ccc(C(F)(F)F)cc2)C(=O)[C@@H](COC(=O)c2ccc([N+](=O)[O-])cc2)O1	25 (≈ 49.1 µM)	–
CCC[C@@H](O)C1=C[C@@H](OC(C)C)O[C@H](COC(=O)c2ccc([N+](=O)[O-])cc2)C1=O	25 (≈ 61.4 µM)	–
CC(C)O[C@@H]1C=C([C@H](O)c2ccc(F)cc2)[C@H](O)[C@@H](COC(=O)C(C)(C)C)O1	25 (≈ 63.1 µM)	–
CCCCCCCCC[C@@H](O)C1=C[C@@H](OC(C)C)O[C@H](COC(=O)c2ccc([N+](=O)[O-])cc2)[C@H]1O	25 (≈ 50.6 µM)	–
CC(C)O[C@@H]1C=C([C@H](O)c2ccc([N+](=O)[O-])cc2)C(=O)[C@@H](COC(=O)c2ccc([N+](=O)[O-])cc2)O1	25 (≈ 51.4 µM)	–
CCCCCCCCC[C@@H](O)C1=C[C@@H](OC(C)C)O[C@H](COC(=O)C(C)(C)C)C1=O	6.25 (≈ 14.7 µM)	Activity [3]: Non-toxic; Activity [4]: Non-toxic; Activity [7]: Toxic; Activity [5]: Non-toxic
CC(C)O[C@@H]1C=C([C@H](O)c2ccccc2[N+](=O)[O-])[C@H](O)[C@@H](COC(=O)C(C)(C)C)O1	25 (≈ 59 µM)	–
CC(C)O[C@@H]1C=C([C@H](O)c2ccc(C(F)(F)F)cc2)C(=O)[C@@H](COC(=O)C(C)(C)C)O1	50 (≈ 112 µM)	–
CC(C)O[C@@H]1C=C([C@H](O)c2ccc([N+](=O)[O-])cc2)[C@H](O)[C@@H](COC(=O)C(C)(C)C)O1	–	Activity [6]: inactive
CCCCCCCCC[C@@H](O)C1=C[C@@H](OC(C)C)O[C@H](COC(=O)c2ccc([N+](=O)[O-])cc2)C1=O	25 (≈ 50.9 µM)	–
